According to ChEMBL document CHEMBL3860087, “New Broad-Spectrum Antibacterial Amphiphilic Aminoglycosides Active against Resistant Bacteria: From Neamine Derivatives to Smaller Neosamine Analogues” (J Med Chem, 2016):
In brackets after ≈: the same amount, converted by molar mass.

Columns and labels:
[1] = tested on: Escherichia coli; test: Antibacterial activity against ANT2''-IA expressing Escherichia coli L8058.1 by microdilution method; format: functional
In short: (§1)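 Strains grown overnight at 37 °C on trypticase soy agar; MIC by broth microdilution from fresh culture in cation-adjusted Mueller–Hinton broth, starting inoculum 10^6 cells, following CLSI recommendations.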

[2] = tested on: Pseudomonas aeruginosa; test: Antibacterial activity against triABC deficient Pseudomonas aeruginosa PA406 by microdilution method; format: functional; in short: as §1
[3] = tested on: Pseudomonas aeruginosa; test: Antibacterial activity against Pseudomonas aeruginosa ATCC 27853 by microdilution method; format: functional; in short: as §1
[4] = tested on: Staphylococcus aureus; test: Antibacterial activity against healthcare-acquired methicillin-resistant Staphylococcus aureus ATCC 33592 by microdilution method; format: functional
In short: (§2)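 Broth microdilution per CLSI in cation-adjusted Mueller–Hinton broth. Strains were grown overnight at 37 °C on trypticase soy agar, and a fresh culture was used. Starting inoculum was 10^6 cells.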

[5] = tested on: Escherichia coli; test: Antibacterial activity against AAC6'-IB expressing Escherichia coli PAZ505H8101 by microdilution method; format: functional; in short: as §1
[6] = tested on: Acinetobacter lwoffii; test: Antibacterial activity against Acinetobacter lwoffii ATCC 17925 by microdilution method; format: functional; in short: as §1
[7] = tested on: Pseudomonas aeruginosa; test: Antibacterial activity against MexXY expressing Pseudomonas aeruginosa PA22 by microdilution method; format: functional; in short: as §1
[8] = tested on: Staphylococcus aureus; test: Antibacterial activity against NorA expressing Staphylococcus aureus 1 by microdilution method
[9] = Cytotoxicity against mouse J774 cells assessed as cell viability at 10 uM after 24 hrs by MTT assay relative to control; format: toxicity, cell-based; conditions: J774 cells, read-out: Activity
In short: (§3)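 Murine J774 macrophages exposed 24 h to 10 or 30 μM compound, then 1 h with 0.2 mg/mL MTT; reaction stopped with DMSO, OD read at 570 nm as metabolic-activity viability. Number of independent experiments given per value.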

[10] = tested on: Acinetobacter lwoffii; test: Antibacterial activity against APH3'-VIA expressing Acinetobacter lwoffii AI.88-483 by microdilution method; format: functional; in short: as §1
[11] = tested on: Klebsiella pneumoniae; test: Antibacterial activity against Klebsiella pneumoniae ATCC 700603 by microdilution method; format: functional; in short: as §1
[12] = tested on: Escherichia coli; test: microbe, parasite or virus in culture; conditions: ATCC 25922
[13] = tested on: Pseudomonas aeruginosa; test: Antibacterial activity against AAC6'-2A expressing Pseudomonas aeruginosa F03 by microdilution method; format: functional; in short: as §1
[14] = tested on: Staphylococcus aureus; test: Antibacterial activity against Staphylococcus aureus ATCC 25923 by microdilution method; format: functional; in short: as §2
[15] = Cytotoxicity against mouse J774 cells assessed as cell viability at 30 uM after 24 hrs by MTT assay relative to control; format: toxicity, cell-based; conditions: J774 cells, read-out: Activity; in short: as §3

Compound	MIC [1] [µg/mL]	MIC [2] [µg/mL]	MIC [3] [µg/mL]	MIC [4] [µg/mL]	MIC [5] [µg/mL]	MIC [6] [µg/mL]	MIC [7] [µg/mL]	MIC [8] [µg/mL]	viability at 24 h, 10 µM [9] [%]	MIC [10] [µg/mL]	MIC [11] [µg/mL]	MIC [12] [µg/mL]	MIC [13] [µg/mL]	MIC [14] [µg/mL]	viability at 24 h, 30 µM [15] [%]
NC[C@H]1O[C@H](O[C@H]2[C@H](O)[C@@H](O)[C@H](N)C[C@@H]2N)[C@H](N)[C@@H](OCc2ccc3ccccc3c2)[C@@H]1OCc1ccc2ccccc2c1	16 to 32 (≈ 26.5 to 53.1 µM)	2 to 4 (≈ 3.32 to 6.64 µM)	16 (≈ 26.5 µM)	4 to 8 (≈ 6.64 to 13.3 µM)	8 to 16 (≈ 13.3 to 26.5 µM)	4 (≈ 6.64 µM)	128 (≈ 212 µM)	2 to 4 (≈ 3.32 to 6.64 µM)	79.1	> 128	> 128	16 to 32 (≈ 26.5 to 53.1 µM)	128 (≈ 212 µM)	2 to 4 (≈ 3.32 to 6.64 µM)	
CCCCCCCCCO[C@@H]1[C@@H](N)[C@@H](OCC(O)CNCCCO)O[C@H](CN)[C@H]1OCCCCCCCCC (mixture of isomers)	4	8	8	1 to 2	4	1	8	1 to 2	89.9	8	8 to 16	4 to 8	8	2	13.7
CCCCCCCCCO[C@@H]1[C@@H](N)[C@@H](OC[C@H](O)CN=[N+]=[N-])O[C@H](CN)[C@H]1OCCCCCCCCC	> 128	> 128	> 128	2 (≈ 3.78 µM)	> 128	4 (≈ 7.55 µM)	128 (≈ 242 µM)	2 (≈ 3.78 µM)	62.2	> 128	> 128	32 (≈ 60.4 µM)	> 128	2 (≈ 3.78 µM)	5.9
C=CCO[C@H]1O[C@H](CN)[C@@H](OCc2ccc3ccccc3c2)[C@H](OCc2ccc3ccccc3c2)[C@H]1N	128 (≈ 257 µM)	32 (≈ 64.2 µM)	> 128	8 (≈ 16 µM)	64 (≈ 128 µM)	8 (≈ 16 µM)	> 128	8 (≈ 16 µM)	86.9	64 (≈ 128 µM)	> 128	64 (≈ 128 µM)	> 128	8 (≈ 16 µM)	28.3
NC[C@H]1O[C@H](O[C@H]2[C@H](O)[C@@H](O[C@H]3O[C@H](CO)[C@@H](O)[C@H](N)[C@H]3O)[C@H](N)C[C@@H]2N)[C@H](N)C[C@@H]1O [TOBRAMYCIN]	64 (≈ 137 µM)	< 0.25	< 0.25	64 (≈ 137 µM)	32 (≈ 68.4 µM)	< 0.25	0.5 (≈ 1.07 µM)	0.5 (≈ 1.07 µM)	99.7	0.5 to 1 (≈ 1.07 to 2.14 µM)	4 to 8 (≈ 8.56 to 17.1 µM)	1 (≈ 2.14 µM)	128 (≈ 274 µM)	0.25 (≈ 0.535 µM)	83.2
CCCCCCCCCO[C@@H]1[C@@H](N)[C@@H](OC[C@H](O)CN)O[C@H](CN)[C@H]1OCCCCCCCCC	4 (≈ 7.94 µM)	8 (≈ 15.9 µM)	8 (≈ 15.9 µM)	2 (≈ 3.97 µM)	4 (≈ 7.94 µM)	2 (≈ 3.97 µM)	8 (≈ 15.9 µM)	2 (≈ 3.97 µM)	88	8 (≈ 15.9 µM)	8 to 16 (≈ 15.9 to 31.8 µM)	4 (≈ 7.94 µM)	8 (≈ 15.9 µM)	2 (≈ 3.97 µM)	14.4
CCCCCCCCCO[C@@H]1[C@@H](N)[C@@H](OC[C@@H](O)CN)O[C@H](CN)[C@H]1OCCCCCCCCC	4 to 8 (≈ 7.94 to 15.9 µM)	4 to 8 (≈ 7.94 to 15.9 µM)	4 to 8 (≈ 7.94 to 15.9 µM)	2 (≈ 3.97 µM)	4 (≈ 7.94 µM)	2 (≈ 3.97 µM)	8 (≈ 15.9 µM)	1 (≈ 1.99 µM)	85.1	4 (≈ 7.94 µM)	8 (≈ 15.9 µM)	4 (≈ 7.94 µM)	8 (≈ 15.9 µM)	2 (≈ 3.97 µM)	7.2
CCCCCCCCCO[C@@H]1[C@@H](N)[C@@H](OCC(O)CNCCN)O[C@H](CN)[C@H]1OCCCCCCCCC (mixture of isomers)	4 to 8	8	8	2	4 to 8	2	4 to 8	2	87.5	16 to 32	8 to 16	8	4 to 8	2	53
CCCCCCCCCO[C@@H]1[C@@H](N)[C@@H](OCC(O)CO)O[C@H](CN)[C@H]1OCCCCCCCCC (mixture of isomers)	8	64	64	2	16	1	64	2	89.7	8	64	8	64	2	8.8
GENTAMICIN	64	< 0.25	1	1	1	< 0.25	4			2	4 to 8		> 128	0.25 to 0.5	
